This passage reports Kb, IC50 and ED50 results from ChEMBL document CHEMBL1125320, “Imidazole-5-acrylic acids: potent nonpeptide angiotensin II receptor antagonists designed using a novel peptide pharmacophore model” (J Med Chem, 1992).

The target in assay [1] is T1, Type-1 angiotensin II receptor (Oryctolagus cuniculus) (UniProt P34976).
T1 sequence (whole entry): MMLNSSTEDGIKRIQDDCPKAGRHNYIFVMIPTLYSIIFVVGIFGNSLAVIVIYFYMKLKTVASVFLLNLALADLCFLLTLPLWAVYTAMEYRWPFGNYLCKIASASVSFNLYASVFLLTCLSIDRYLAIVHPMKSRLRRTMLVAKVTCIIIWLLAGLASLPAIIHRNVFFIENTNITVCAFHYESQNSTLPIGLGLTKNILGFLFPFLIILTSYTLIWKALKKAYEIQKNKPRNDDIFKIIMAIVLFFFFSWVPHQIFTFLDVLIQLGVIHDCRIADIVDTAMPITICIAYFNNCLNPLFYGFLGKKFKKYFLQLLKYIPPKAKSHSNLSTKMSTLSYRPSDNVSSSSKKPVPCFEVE
The assay is described as follows: (§1) Compound was evaluated for the inhibition of AII-induced vasoconstriction of the rabbit aorta. The class given is functional, tissue-based. The essentials:
(§2)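 Isolated rabbit aorta ring segments mounted on metal supports attached to force displacement transducers. Cumulative angiotensin II concentration-response curves were run without antagonist or after a 30-min antagonist incubation.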

For the next assay, the target named is T2, Angiotensin II receptor (Rattus norvegicus, UniProt P29089+P25095+P35351).
T2 sequence (P29089 whole entry): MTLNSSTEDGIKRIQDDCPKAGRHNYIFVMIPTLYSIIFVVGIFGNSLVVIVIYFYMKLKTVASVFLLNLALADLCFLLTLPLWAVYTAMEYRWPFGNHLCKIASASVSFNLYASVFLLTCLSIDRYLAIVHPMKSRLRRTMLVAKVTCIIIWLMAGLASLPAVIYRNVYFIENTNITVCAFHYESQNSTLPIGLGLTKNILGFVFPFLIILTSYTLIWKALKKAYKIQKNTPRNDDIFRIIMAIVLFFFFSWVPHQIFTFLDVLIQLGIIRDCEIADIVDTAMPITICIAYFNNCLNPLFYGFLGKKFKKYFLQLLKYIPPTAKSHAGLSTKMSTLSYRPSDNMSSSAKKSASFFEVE
T2 sequence (P25095 whole entry): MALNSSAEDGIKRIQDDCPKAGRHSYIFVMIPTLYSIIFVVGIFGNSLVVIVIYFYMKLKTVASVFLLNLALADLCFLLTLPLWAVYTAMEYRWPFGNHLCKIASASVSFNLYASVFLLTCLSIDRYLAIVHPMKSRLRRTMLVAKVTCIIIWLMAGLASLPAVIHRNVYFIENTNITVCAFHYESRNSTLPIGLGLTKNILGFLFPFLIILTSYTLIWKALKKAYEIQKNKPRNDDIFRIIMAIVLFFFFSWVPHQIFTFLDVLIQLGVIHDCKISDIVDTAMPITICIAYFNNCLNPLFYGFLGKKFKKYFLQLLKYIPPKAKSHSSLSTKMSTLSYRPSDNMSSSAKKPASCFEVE
T2 sequence (P35351 whole entry): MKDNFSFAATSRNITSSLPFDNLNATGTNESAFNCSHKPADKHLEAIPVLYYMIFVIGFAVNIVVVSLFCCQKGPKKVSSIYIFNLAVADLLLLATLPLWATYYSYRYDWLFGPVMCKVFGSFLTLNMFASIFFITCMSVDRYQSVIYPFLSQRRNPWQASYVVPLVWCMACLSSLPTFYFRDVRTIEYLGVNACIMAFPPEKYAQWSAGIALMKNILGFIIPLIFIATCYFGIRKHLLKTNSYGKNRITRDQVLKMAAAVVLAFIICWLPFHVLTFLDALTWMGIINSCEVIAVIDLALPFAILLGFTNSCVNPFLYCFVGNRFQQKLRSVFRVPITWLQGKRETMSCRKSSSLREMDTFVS
Briefly: Inhibition of [125I]angiotensin II specific binding to rat mesenteric arteries. It is filed as protein assay.

The test system of the next assay is Rattus norvegicus. The assay is described as follows: Compound was evaluated in vivo, for the dose that produced 50% inhibition of the pressor response to AII in conscious normotensive rats after intraduodenal administration. The class given is functional. The conditions noted are these: read-out: ID50 (the source's name).
Assay [2] concerns the target T1, Type-1 angiotensin II receptor (Oryctolagus cuniculus). Described as §1. The class given is tissue-based. An outline of the steps: as §2
The target in assay [3] is T3, Type-1 angiotensin II receptor B (Rattus norvegicus, UniProt P29089).
T3 sequence (P29089 whole entry): T2 sequence (P29089 whole entry)
The assay is described as follows: Compound was evaluated for the inhibition of [125I]AII specific binding to rat mesenteric arteries. The essentials: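 Particulate fraction from rat mesenteric arteries incubated in Tris buffer with 80 pM [125I]angiotensin II, with or without antagonist, for 1 h at 25 °C. The incubation was stopped by rapid filtration, and filter-bound radioligand was counted on a γ counter. Inhibition of specific binding; n = 3-5.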

Compound `CCCCc1ncc(/C=C(\Cc2ccc(O)c(O)c2)C(=O)O)n1Cc1ccccc1Cl` displayed a Kb in assay [1] of 0.14 µM. At Angiotensin II receptor, the IC50 (as a rule, the concentration that gives 50% inhibition) is 0.058 µM. In addition, the ED50 with Rattus norvegicus was determined as 20 mg/kg.

Consider `CCCCc1ncc(/C=C(\Cc2cccc(Oc3ccccc3)c2)C(=O)O)n1Cc1ccccc1Cl`, for which the Kb in assay [2] was determined as 18.1 µM. In addition, in assay [3], the IC50 worked out at 10 µM.
